Compounds with a hit are over-represented: about 4% of the library has one in this group of screens.
hERG rescue: shields human hERG channel from block by proarrhythmic agents; hit rate 0.51% among 310,000; CHO-hERG, FluxOR thallium flux, dofetilide IC70 present; AID 1511; Q12809; activation (rescue from dofetilide block), less the hit threshold, % at 10 µM;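 active = activation above the mean of controls blocked by dofetilide plus 5 SD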;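 note: thallium influx through hERG after potassium depolarization seen as dye fluorescence rise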
KCNK9 inh: blocks the human KCNK9 two-pore domain potassium channel; HEK293 KCNK9, FluxOR thallium flux fluorescence; hits give low values; B-score at 10 µM; hit rate 1.2% among 310,000;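 active = ratio B-score over 3 SD below the library mean, with starting fluorescence within 5 SD of its mean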;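 note: negative B-score means less thallium flux so channel inhibition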
KCNQ1 inh: inhibitors of human KCNQ1 potassium channel. CHO-K1 KCNQ1, FluxOR thallium flux fluorescence; hits give high values. B-score at 10 µM. hit rate 1.3% among 310,000. AID 2642;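 active = compounds whose thallium flux B-score, printed positive for inhibition, exceeds three library SD while starting fluorescence stays within three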;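 note: channel opened by potassium depolarization with thallium stimulus after 20 min compound exposure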
KCNQ1 pot: potentiates or activates the human KCNQ1 potassium channel; AID 2648; hit rate 0.35% among 310,000; CHO-K1 KCNQ1, thallium flux FluxOR fluorescence; hits give high values; B-score at 10 µM;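 active = fluorescence ratio B-score, a plate-corrected score, at least three library SD, with initial intensity B-score within 5 SD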
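assay system = KCNQ1-transfected CHO-K1 cells | medium = assay buffer with matched DMSO | probe or stimulus = depolarizing K+/Tl+ stimulus, K2SO4 and Tl2SO4 each 12.5 mM in 5x stock | dosing = single dose | incubation = dye 90 min, compound 20 min, room temperature | detection = kinetic FluxOR fluorescence, 10 s baseline plus 110 s post-stimulus | evaluation = ratio B score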
PHOSPHO1 block: inhibitors of human PHOSPHO1 phosphatase; recombinant PHOSPHO1, absorbance phosphatase assay; hit rate 1.1% among 290,000; inhibition, % at 13.3 µM; in the data active = inhibition above about 60%
Target sequence (Q8TCT1 whole entry, looked up): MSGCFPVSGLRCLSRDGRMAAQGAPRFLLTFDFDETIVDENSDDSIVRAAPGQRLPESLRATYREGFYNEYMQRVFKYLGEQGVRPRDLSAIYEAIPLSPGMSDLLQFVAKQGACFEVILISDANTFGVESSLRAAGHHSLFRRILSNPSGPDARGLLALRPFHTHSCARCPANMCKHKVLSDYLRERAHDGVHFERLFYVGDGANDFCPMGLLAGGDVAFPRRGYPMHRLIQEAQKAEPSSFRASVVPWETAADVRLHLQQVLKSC
KCNK3 block: human KCNK3 channel inhibition, primary screen. O14649. CHO-KCNK3 thallium flux, FluxOR fluorescence; hits give low values. B-score at 10 µM. hit rate 0.84% among 340,000;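 active = B-score under library mean minus 4 SD, starting fluorescence ratio at most library mean plus 5 SD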;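 note: more negative B-score means stronger inhibition of thallium flux through KCNK3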
Target sequence (O14649 whole entry, looked up): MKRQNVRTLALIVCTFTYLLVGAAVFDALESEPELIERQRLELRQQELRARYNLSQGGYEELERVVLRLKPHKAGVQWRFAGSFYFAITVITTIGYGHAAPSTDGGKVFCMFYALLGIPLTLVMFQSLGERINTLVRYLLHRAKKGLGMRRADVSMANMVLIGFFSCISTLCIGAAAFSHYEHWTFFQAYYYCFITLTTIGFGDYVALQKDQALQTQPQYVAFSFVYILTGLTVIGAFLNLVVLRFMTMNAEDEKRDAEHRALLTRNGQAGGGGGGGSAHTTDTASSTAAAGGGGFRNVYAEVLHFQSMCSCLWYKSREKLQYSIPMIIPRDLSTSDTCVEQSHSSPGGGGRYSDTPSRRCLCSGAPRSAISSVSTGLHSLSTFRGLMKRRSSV
KCNK9 inh conf: confirmation of human KCNK9 potassium channel inhibitors; shares compounds with KCNK9 inh; HEK293 KCNK9 cells, FluxOR thallium flux fluorescence; inhibition, % at 10 µM; hit rate 43% among 4,900; AID 492992;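 active = thallium signal inhibited by more than 5 SD of the compound-free buffer control wells, on both duplicate plates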;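 note: 0% = assay buffer control wells without compound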
Kir21 sel: mouse Kir2.1 off-target activity of KCNK9 modulators; shares compounds with KCNK9 inh; Kir2.1 cells, FluxOR thallium flux fluorescence; inhibition, % at 10 µM; hit rate 4% among 4,900; AID 492993;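 active = thallium signal drop more than 5 SD beyond the mean of the no-compound control wells, seen in both duplicate plates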;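 note: signal is fluorescence rise after thallium addition divided by baseline fluorescence; plate controls were assay buffer only for no effect and full block by chlorpromazine control for full effect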
KCNK9 uninduced: second counter-screen for KCNK9 modulators: effect in non-induced cells | shares compounds with KCNK9 inh | non-induced KCNK9-HEK293, FluxOR thallium flux | inhibition, % at 10 µM | hit rate 40% among 4,900 | AID 492997;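 active = thallium signal drop beyond 5 SD of the untreated control mean, on both duplicate plates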;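 note: plate controls were buffer only IC0 wells for no effect and SID17386958 at its maximal inhibitory level for full effect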
Starred values were filed as active, the others as inactive.

`O=C(Nc1ccccc1C(=O)Nc1ccccc1)c1ccccc1Br` gave hERG rescue -6.0, KCNK9 inh inactive, KCNQ1 inh inactive, KCNQ1 pot inactive and KCNK3 block inactive.
For COc1cccc(-c2ccc(C#N)c(OC(=O)c3c(Cl)cccc3Cl)n2)c1 the results were hERG rescue -6.1, KCNK9 inh -10*, KCNQ1 inh inactive, KCNQ1 pot inactive, PHOSPHO1 block 2.3, KCNK3 block inactive, KCNK9 inh conf 38.0%*, Kir21 sel inactive and KCNK9 uninduced 27.5%*.
`COc1ccc([N+](=O)[O-])cc1NC(=O)C(C)N(C)Cc1ccc(Br)cc1` (configuration not stated) gave hERG rescue -12.3, KCNK9 inh -8.59*, KCNQ1 inh inactive, KCNQ1 pot inactive, PHOSPHO1 block 5.6, KCNK3 block inactive, KCNK9 inh conf 31.0%*, Kir21 sel inactive and KCNK9 uninduced 37.5%*.
For CCn1c(SCC(=O)N/N=C/c2ccc(C)o2)nnc1-c1ccccc1 the results were hERG rescue -5.6, KCNK9 inh inactive, KCNQ1 inh inactive, KCNQ1 pot inactive, PHOSPHO1 block 0.1 and KCNK3 block inactive.
For O=c1cc(N2CCCCC2)c(-c2ccccc2)nn1Cc1ccc(Cl)cc1Cl the results were hERG rescue -7.0, KCNK9 inh -20.8*, KCNQ1 inh 9*, KCNQ1 pot inactive, PHOSPHO1 block 37.3, KCNK3 block inactive, KCNK9 inh conf 80.0%*, Kir21 sel inactive and KCNK9 uninduced 45.5%*.
`Cc1cccc(NC(=O)C2(c3ccc([N+](=O)[O-])cc3)CCCC2)c1` gave hERG rescue -8.4, KCNK9 inh inactive, KCNQ1 inh 6*, KCNQ1 pot inactive, PHOSPHO1 block 26.7, KCNK3 block inactive, KCNK9 inh conf inactive, Kir21 sel inactive and KCNK9 uninduced inactive.
COc1ccc(C(=O)C2CCCN(C(=O)c3cccc(Cn4cccn4)c3)C2)cc1F (configuration not stated) was read as hERG rescue -15.2, KCNK9 inh inactive, KCNQ1 inh inactive, KCNQ1 pot inactive, PHOSPHO1 block 32.6, KCNK3 block inactive, KCNK9 inh conf inactive, Kir21 sel inactive and KCNK9 uninduced inactive.
CC(=O)Nc1cc([N+](=O)[O-])ccc1N1CCOCC1 was read as hERG rescue -3.1, KCNK9 inh inactive, KCNQ1 inh inactive, KCNQ1 pot inactive, PHOSPHO1 block -29.0 and KCNK3 block inactive.
COc1ccc(Cn2nc(C)n(N(C)c3ncc(C(F)(F)F)cc3Cl)c2=O)cc1 was read as hERG rescue -4.5, KCNK9 inh inactive, KCNQ1 inh inactive, KCNQ1 pot inactive, PHOSPHO1 block 8.3, KCNK3 block inactive, KCNK9 inh conf inactive, Kir21 sel inactive and KCNK9 uninduced inactive.
Cc1ccc(S(=O)(=O)N(Cc2ccccc2)c2ccccc2C(=O)Nc2ccccc2C(=O)NCc2ccco2)cc1 was read as hERG rescue -7.7, KCNK9 inh -9.61*, KCNQ1 inh 8*, KCNQ1 pot inactive, PHOSPHO1 block 13.4, KCNK3 block inactive, KCNK9 inh conf inactive, Kir21 sel inactive and KCNK9 uninduced 34.0%*.
Screening Cc1cnc(C(=O)OC(C(=O)c2ccccc2)c2ccccc2)cn1 (configuration not stated) returned KCNK3 block inactive.
COc1ccc2[nH]c(C)c(CCN(Cc3cccs3)C(=S)Nc3ccc(F)cc3)c2c1 was read as hERG rescue -6.8, KCNK9 inh -11.8*, KCNQ1 inh 6*, KCNQ1 pot inactive, PHOSPHO1 block -38.2, KCNK3 block -16.7*, KCNK9 inh conf 42.0%*, Kir21 sel inactive and KCNK9 uninduced 27.0%*.
CC(C)(C)OC(=O)N1CCC(c2c(C(=O)NC3CC3)cnn2-c2ccc(Cl)cc2)CC1 was read as hERG rescue -6.8, KCNK9 inh inactive, KCNQ1 inh inactive, KCNQ1 pot inactive, PHOSPHO1 block 22.4, KCNK3 block inactive, KCNK9 inh conf inactive, Kir21 sel inactive and KCNK9 uninduced inactive.
COC(=O)c1ccc(N2C(=O)CC(N3CCN(C(=O)c4ccco4)CC3)C2=O)cc1 (configuration not stated) was read as hERG rescue -7.3, KCNK9 inh inactive, KCNQ1 inh inactive, KCNQ1 pot inactive, PHOSPHO1 block 14.0 and KCNK3 block inactive.
Screening CSc1ccc(CN(C)C(=O)c2cccc(S(=O)(=O)N3CCN(Cc4ccccc4)CC3)c2)cc1 returned hERG rescue -14.5, KCNK9 inh inactive, KCNQ1 inh 9*, KCNQ1 pot inactive, KCNK3 block inactive, KCNK9 inh conf inactive, Kir21 sel inactive and KCNK9 uninduced inactive.
Screening COc1c(C)cc(C(=O)C2CCCN(C(=O)/C=C/c3ccccn3)C2)cc1C (configuration not stated) returned hERG rescue -15.6, KCNK9 inh inactive, KCNQ1 inh inactive, KCNQ1 pot inactive, PHOSPHO1 block 39.7, KCNK3 block inactive, KCNK9 inh conf inactive, Kir21 sel inactive and KCNK9 uninduced inactive.
For N#CC1=C2N=C(N)c3ccccc3N2C2=C(C(=O)CCC2)C1c1ccc(Cl)cc1 (configuration not stated) the results were hERG rescue -10.9, KCNK9 inh inactive, KCNQ1 inh inactive, KCNQ1 pot inactive, PHOSPHO1 block 3.7 and KCNK3 block inactive.
`CCOc1ccc(N2C(=O)c3cccnc3C2Nc2ccc(C)cc2)cc1` (configuration not stated) gave hERG rescue -6.6, KCNK9 inh inactive, KCNQ1 inh inactive, KCNQ1 pot inactive, PHOSPHO1 block 18.2, KCNK3 block inactive, KCNK9 inh conf inactive, Kir21 sel inactive and KCNK9 uninduced inactive.
`O=C(Nc1cccc(-c2nc3ccccc3s2)c1)c1cccs1` gave hERG rescue -14.9, KCNK9 inh -10.2*, KCNQ1 inh inactive, KCNQ1 pot inactive, PHOSPHO1 block 3.1, KCNK3 block inactive, KCNK9 inh conf 49.0%*, Kir21 sel inactive and KCNK9 uninduced 25.5%*.
C/C(=N\NC(=S)NCc1ccccc1)c1ccc(C(C)(C)C)cc1 was read as hERG rescue -10.0, KCNK9 inh inactive, KCNQ1 inh inactive, KCNQ1 pot inactive, PHOSPHO1 block -21.2, KCNK3 block inactive, KCNK9 inh conf inactive, Kir21 sel inactive and KCNK9 uninduced inactive.
For COc1ccc(C(=O)C2CCCN(C(=O)c3cccs3)C2)cc1F (configuration not stated) the results were hERG rescue -12.8, KCNK9 inh inactive, KCNQ1 inh inactive, KCNQ1 pot inactive, PHOSPHO1 block 35.3, KCNK3 block inactive, KCNK9 inh conf inactive, Kir21 sel inactive and KCNK9 uninduced inactive.
`COc1ccccc1C#Cc1ccc2c(=O)c3ccccc3n(C)c2c1` gave hERG rescue -23.1, KCNK9 inh -9.73*, KCNQ1 inh inactive, KCNQ1 pot inactive, PHOSPHO1 block 20.9, KCNK3 block inactive, KCNK9 inh conf 44.0%*, Kir21 sel inactive and KCNK9 uninduced inactive.
